The values that follow come from ChEMBL document CHEMBL1132220 (J Med Chem, 1999).

Assay [1] has as its target Somatostatin receptor type 1 (Homo sapiens, UniProt P30872). The assay is described as follows: The compound was tested for binding affinity against human Somatostatin receptor type 1. The procedure, abridged:
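Membranes from CHO-K1 cells transfected with the cloned human receptor. Terminated by filtration on PEI-soaked GF/C filters. Nonspecific binding defined with 1.0 μM SRIF. Mean ± SEM; single values are from one experiment.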

Assay [2] has as its target Somatostatin receptor type 3 (Homo sapiens, UniProt P32745). The assay is described as follows: The compound was tested for binding affinity against human Somatostatin receptor type 3. The procedure, abridged:
(§1)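 CHO-K1 cells stably transfected (calcium phosphate) with cloned human sst3 or sst4. Membranes made in ice-cold 50 mM Tris-HCl, resuspended in 10 mM Tris-HCl, then incubated 30 min at 37 °C with 0.05 nM [125I]Tyr11-SRIF in HEPES pH 7.4 with BSA, MgCl2 and protease inhibitors. Filtered on GF/C; nonspecific binding with 1.0 µM SRIF. Mean ± SEM, or one experiment.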

Assay [3] deals with Somatostatin receptor type 4 (Homo sapiens, UniProt P31391). The assay is described as follows: The compound was tested for binding affinity against human Somatostatin receptor type 4. The procedure, abridged:
as §1

Assay [4] addresses Somatostatin receptor type 2 (Homo sapiens, UniProt P30874). The assay is described as follows: The compound was tested for binding affinity against human Somatostatin receptor type 2. The procedure, abridged:
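Membranes from CHO-K1 cells transfected with the cloned human sst2. Incubated 30 min at 37 °C with 0.05 nM [125I]MK-678 in HEPES pH 7.4 with BSA, MgCl2, Trasylol, bacitracin and PMSF. Filtration on PEI-soaked GF/C filters. Nonspecific binding defined with 1.0 μM SRIF. Mean ± SEM; single values are from one experiment.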

The target in a further assay is Somatostatin receptor. As to the kind of experiment: Antagonism of in vitro SRIF inhibition of GH release in rat in vitro pituitary cell assay. The assay is classed as functional, cell-based. The following applies: pituitary gland cell. The procedure, abridged:
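Dispersed adult male rat anterior pituitary cells (trypsin/DNase), about 200 000 cells/well, cultured 4–5 days at 37 °C. GH measured by double-antibody RIA. IC50 versus SRIF, mean ± SEM of n dose–response curves.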

Somatostatin receptor type 4, sequence (P31391 whole entry): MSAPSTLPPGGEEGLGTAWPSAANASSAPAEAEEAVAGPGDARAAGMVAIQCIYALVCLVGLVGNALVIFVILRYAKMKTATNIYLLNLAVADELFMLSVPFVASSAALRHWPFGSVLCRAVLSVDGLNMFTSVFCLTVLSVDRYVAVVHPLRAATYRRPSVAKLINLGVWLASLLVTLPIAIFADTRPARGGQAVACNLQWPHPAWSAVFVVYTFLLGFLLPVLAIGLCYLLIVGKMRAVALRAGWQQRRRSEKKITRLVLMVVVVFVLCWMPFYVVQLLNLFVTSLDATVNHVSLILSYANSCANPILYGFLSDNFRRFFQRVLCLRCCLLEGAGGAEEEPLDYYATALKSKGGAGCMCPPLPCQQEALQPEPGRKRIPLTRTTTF
Somatostatin receptor type 1, sequence (P30872 whole entry): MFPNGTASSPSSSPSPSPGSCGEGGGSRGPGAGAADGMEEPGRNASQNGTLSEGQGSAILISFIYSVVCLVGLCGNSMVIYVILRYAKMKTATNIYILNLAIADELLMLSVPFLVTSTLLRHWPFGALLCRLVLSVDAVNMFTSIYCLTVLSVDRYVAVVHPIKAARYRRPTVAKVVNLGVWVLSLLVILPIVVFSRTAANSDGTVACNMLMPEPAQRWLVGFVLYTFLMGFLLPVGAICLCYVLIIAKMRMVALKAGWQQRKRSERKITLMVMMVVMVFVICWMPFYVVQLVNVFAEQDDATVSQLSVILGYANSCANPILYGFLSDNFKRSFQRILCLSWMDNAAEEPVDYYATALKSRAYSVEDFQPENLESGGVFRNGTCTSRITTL
Somatostatin receptor type 2, sequence (P30874 whole entry): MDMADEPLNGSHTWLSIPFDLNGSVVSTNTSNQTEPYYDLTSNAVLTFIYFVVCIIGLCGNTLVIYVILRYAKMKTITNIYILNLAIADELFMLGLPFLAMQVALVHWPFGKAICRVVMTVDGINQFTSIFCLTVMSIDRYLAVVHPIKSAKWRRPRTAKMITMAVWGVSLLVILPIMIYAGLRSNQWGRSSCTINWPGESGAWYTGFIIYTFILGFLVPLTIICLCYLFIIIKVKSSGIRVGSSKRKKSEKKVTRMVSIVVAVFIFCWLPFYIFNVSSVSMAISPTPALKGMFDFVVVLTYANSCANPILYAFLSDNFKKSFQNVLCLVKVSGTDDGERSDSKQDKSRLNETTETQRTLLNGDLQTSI
Somatostatin receptor type 3, sequence (P32745 whole entry): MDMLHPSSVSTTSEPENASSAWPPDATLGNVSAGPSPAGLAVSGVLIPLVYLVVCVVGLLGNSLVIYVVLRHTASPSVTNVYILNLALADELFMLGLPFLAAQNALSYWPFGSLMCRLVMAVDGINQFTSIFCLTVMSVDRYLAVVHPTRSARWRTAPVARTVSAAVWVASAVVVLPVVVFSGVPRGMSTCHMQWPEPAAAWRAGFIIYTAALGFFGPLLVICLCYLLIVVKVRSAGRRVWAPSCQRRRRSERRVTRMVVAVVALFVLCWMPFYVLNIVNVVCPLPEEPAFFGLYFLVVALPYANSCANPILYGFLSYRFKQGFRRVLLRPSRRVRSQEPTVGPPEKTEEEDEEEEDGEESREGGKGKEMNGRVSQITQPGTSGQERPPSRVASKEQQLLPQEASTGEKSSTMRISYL

Regarding `C[C@@H](O)[C@@H]1NC(=O)[C@H](CCCCN)NC(=O)[C@@H](Cc2c[nH]c3ccccc23)NC(=O)[C@H](Cc2ccc(O)cc2)NC(=O)[C@H](NC(=O)[C@@H](N)Cc2ccc(Cl)cc2)CSSC[C@@H](C(=O)N[C@@H](Cc2ccc3ccccc3c2)C(N)=O)NC1=O`, the Ki (in general, the dissociation constant of the complex between target and ligand, obtained from inhibition or displacement) is over 1000 nM in assay [1], 93 nM in assay [2], over 1000 nM in assay [3] and 26 nM in assay [4]. The IC50 (in general, the concentration that inhibits the measured activity by half) on Somatostatin receptor turned out to be 1.1 nM.

Regarding `CC(C)[C@H]1NC(=O)[C@H](CCCCN)NC(=O)[C@@H](Cc2c[nH]c3ccccc23)NC(=O)[C@H](Cc2cccnc2)NC(=O)[C@@H](NC(=O)[C@@H](N)Cc2ccccc2F)CSSC[C@H](C(=O)N[C@@H](Cc2ccccc2F)C(N)=O)NC1=O`, the IC50 against Somatostatin receptor amounted to 114 nM.

Regarding `CC(C)[C@H]1NC(=O)[C@H](CCCCN)NC(=O)[C@@H](Cc2c[nH]c3ccccc23)NC(=O)[C@H](Cc2cccnc2)NC(=O)[C@@H](NC(=O)[C@@H](N)Cc2ccc(F)cc2)CSSC[C@H](C(=O)N[C@@H](Cc2ccc(F)cc2)C(N)=O)NC1=O`, the IC50 against Somatostatin receptor is reported as 87 nM.
